# Results from paper PMC3835402 (Molecular bioSystems, 2010).
# Entries after “also recorded” stand apart in the source; their conditions may differ.
# Columns and labels:
# endogenous ER-α = biological target: T1, endogenous ER-α (Homo sapiens, UniProt P03372); test: ER degradation in MCF7 cells by western blotting; assay type: cell-based; settings: western blot; for ER level on treatment with 13 and the proteasome inhibitor epoxomicin: Fig. 4A
# T1 sequence (P03372 1-595): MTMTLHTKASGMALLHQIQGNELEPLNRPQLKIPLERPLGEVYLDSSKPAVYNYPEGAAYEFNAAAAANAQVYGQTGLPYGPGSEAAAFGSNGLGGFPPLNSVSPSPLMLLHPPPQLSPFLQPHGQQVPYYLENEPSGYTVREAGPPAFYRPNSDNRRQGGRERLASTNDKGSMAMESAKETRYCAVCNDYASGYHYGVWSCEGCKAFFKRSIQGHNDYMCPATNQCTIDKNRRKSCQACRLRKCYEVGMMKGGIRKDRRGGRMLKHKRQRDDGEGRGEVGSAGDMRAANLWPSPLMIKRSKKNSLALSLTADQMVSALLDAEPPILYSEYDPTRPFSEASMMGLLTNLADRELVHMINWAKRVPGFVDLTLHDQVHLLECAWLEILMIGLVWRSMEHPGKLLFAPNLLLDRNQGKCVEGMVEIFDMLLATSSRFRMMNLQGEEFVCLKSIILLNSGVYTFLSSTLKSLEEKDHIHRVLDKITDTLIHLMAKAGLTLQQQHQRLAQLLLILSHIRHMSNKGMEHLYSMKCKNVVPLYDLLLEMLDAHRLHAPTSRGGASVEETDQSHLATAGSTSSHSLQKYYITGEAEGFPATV
# MCF7 cells = test: Cell viability assay by MTS; assay type: cell-based, human; settings: 48 hour treatment, Fig. 5B
# Outline: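 MCF7 seeded at 5 × 10³ cells in RPMI 1640 with 10% FBS overnight, then switched to 5% charcoal-dextran FBS RPMI for 24 h before dosing. Test compound was added in DMSO vehicle for 48 h. Viability was read by MTS (CellTiter 96 AQueous One) absorbance at 490 nm. IC50 was fitted by nonlinear sigmoid dose-response regression from at least triplicate results.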
# ER = biological target: T2, ER (Homo sapiens, UniProt P03372); test: ER immunofluorescence in MCF7 cells; assay type: cell-based; settings: ER green, DAPI blue, compared to controls, Fig. 4C
# T2 sequence (P03372 1-595): T1 sequence (P03372 1-595)
# Outline: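 MCF7 on ethanol/UV-sterilized coverslips, attached 24 h, then kept in phenol-red-free RPMI with 5% charcoal/dextran FBS. Test compound diluted in that medium, applied as for the western blots. Fixed in 4% PFA, permeabilized with 0.2% Triton X. Blocked in 10% goat serum/0.1% BSA in PBST. Anti-ER 1 h at 37°C, then Alexa Fluor 488 secondary 30 min. DAPI mount, inverted fluorescence microscopy.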
molecule,measurement,setting,value
-Leu-Ala-Pro^OH-Tyr-Ile-OBzl [compound 12],"ER degradation, dependence on the hydroxyproline residue (pVHL recognition)",endogenous ER-α; Fig. 4B (text says Fig 4C),effectively causes ER degradation
-Leu-Ala-Pro^OH-Tyr-Ile-OBzl [compound 13],"time-dependent ER degradation, treated once","endogenous ER-α; between 48 and 72 hours, Fig. 3D",stable between 48 and 72 hours
same,ER level on treatment with 13 and the proteasome inhibitor epoxomicin,endogenous ER-α,proteasome-dependent
same,ER degradation at even lower doses,endogenous ER-α; data not shown,degraded the ER most effectively
same,inhibition of proliferation of MCF7 cells,MCF7 cells,best efficacy; also recorded: most effective
-Leu-Ala-Nle-Leu-Tyr-Ile-OBzl [compound 17],ER level by immunofluorescence,ER,does not cause ER degradation
"CC[C@H](C)[C@H](NC(=O)[C@H]([C@@H](C)CC)N(C)C(C)=O)C(=O)N[C@H](C(=O)N[C@@H](CC(C)C)C(=O)[C@@]1(C)CO1)[C@@H](C)O [epoxomicin, reference compound]",ER level on treatment with 13 and the proteasome inhibitor epoxomicin,endogenous ER-α,accumulation of the ER
same,ER level by immunofluorescence,ER,causes the accumulation of the ER
-Leu-Ala-Pro^OH-Tyr-Ile-OBzl [compound 15],ER degradation at the highest concentration examined,"endogenous ER-α; 50 μM, 48 hour treatment, Fig. 3B",all PROTACs but 15 showed significant ER degradation
